Several values for one entry are separate records, joined by “and”; a condition that tells them apart may be missing. Identical values can stand only once.
System: Fibroblast
Test: Multiplex assay against human fibroblast
Assay type: toxicity, cell-based
Procedure, shortened: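 Imaging took place on a CQ1 microscope at 37°C and 5% CO2 once compound had been added to live cells stained at seeding with Hoechst33342, BioTracker Green Microtubule Cytoskeleton Dye, MitoTracker Red and Annexin V Alexa Fluor 680. CellPathfinder machine-learning gating classed cells as Hoechst high-intensity objects or normal cells, classed normal cells as having healthy, pyknosed or fragmented nuclei, and classed pyknosed cells as mitotic or apoptotic. Tubulin, mitochondrial-mass and membrane-permeability phenotypes are per cents of the healthy-nucleus cells.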

[1] = 12 h, 1 µM, compound concentration 1 uM, replicate 1
[2] = 12 h, 1 µM, compound concentration 1 uM, replicate 2
[3] = 12 h, 10 µM, compound concentration 10 uM, replicate 1
[4] = 12 h, 10 µM, compound concentration 10 uM, replicate 2
[5] = 24 h, 1 µM, compound concentration 1 uM, replicate 1
[6] = 24 h, 1 µM, compound concentration 1 uM, replicate 2
[7] = 24 h, 10 µM, compound concentration 10 uM, replicate 1
[8] = 24 h, 10 µM, compound concentration 10 uM, replicate 2
[9] = 48 h, 1 µM, compound concentration 1 uM, replicate 1
[10] = 48 h, 1 µM, compound concentration 1 uM, replicate 2
[11] = 48 h, 10 µM, compound concentration 10 uM, replicate 1
[12] = 48 h, 10 µM, compound concentration 10 uM, replicate 2

CS(=O)(=O)N1CCCC(NC(=O)[C@H](CCC2CCCCC2)NC(=O)c2ccc(CNc3ncnc4c3nnn4-c3ccccc3)cc2)C1 (stereo not given in full) [SR-301]
Population Apoptotic (%) [1]: 58% and 60% and 56% | Population Fragmented Nuclei (%) [1]: 22% and 18% and 20% | Population Healthy Nuclei (%) [1]: 31% and 27% and 35% | Population Hoechst High Intensity Objects (%) [1]: 21% and 15% and 12% | Population Membrane Permeable-Phenotype (%) [1]: 16% and 32% and 28% | Population Mitochondria Different-Phenotype (%) [1]: 13% and 12% and 26% | Population Mitotic Cells (%) [1]: 41% and 39% and 43% | Population Normal (%) [1]: 78% and 84% and 87% | Population Pyknosed Nuclei (%) [1]: 46% and 53% and 44% | Population Tubulin-Different-Phenotype (%) [1]: 47% and 61% and 57% | Total Cell Count [1]: 146 and 134 | Population Apoptotic (%) [2]: 25% and 63% and 33% | Population Fragmented Nuclei (%) [2]: 14% and 11% and 7% | Population Healthy Nuclei (%) [2]: 81% and 70% and 89% | Population Mitochondria Different-Phenotype (%) [2]: 20% and 14% and 10% | Population Mitotic Cells (%) [2]: 75% and 36% and 66% | Population Normal (%) [2]: 80% and 86% and 94% | Population Tubulin-Different-Phenotype (%) [2]: 21% and 19% and 12% | Total Cell Count [2]: 135 and 58 and 69 | Population Apoptotic (%) [3]: 94% and 85% and 73% | Population Fragmented Nuclei (%) [3]: 34% and 37% and 21% | Population Healthy Nuclei (%) [3]: 20% and 17% and 28% | Population Hoechst High Intensity Objects (%) [3]: 19% and 17% and 12% | Population Membrane Permeable-Phenotype (%) [3]: 36% and 16% and 19% | Population Mitochondria Different-Phenotype (%) [3]: 20% and 25% and 36% | Population Normal (%) [3]: 80% and 82% and 87% | Population Pyknosed Nuclei (%) [3]: 45% and 44% and 50% | Population Tubulin-Different-Phenotype (%) [3]: 32% and 48% and 51% | Total Cell Count [3]: 153 and 216 and 163 | Population Apoptotic (%) [4]: 80% and 75% and 41% | Population Fragmented Nuclei (%) [4]: 39% and 27% | Population Healthy Nuclei (%) [4]: 25% and 58% | Population Membrane Permeable-Phenotype (%) [4]: 61% and 54% and 30% | Population Mitochondria Different-Phenotype (%) [4]: 66% and 54% and 34% | Population Mitotic Cells (%) [4]: 20% and 25% and 58% | Population Normal (%) [4]: 89% and 95% and 97% | Population Pyknosed Nuclei (%) [4]: 39% and 47% and 20% | Population Tubulin-Different-Phenotype (%) [4]: 55% and 54% and 34% | Total Cell Count [4]: 89 and 86 and 105 | Population Apoptotic (%) [5]: 58% and 59% and 61% | Population Fragmented Nuclei (%) [5]: 20% and 24% and 25% | Population Healthy Nuclei (%) [5]: 39% and 33% and 42% | Population Hoechst High Intensity Objects (%) [5]: 18% and 10% | Population Membrane Permeable-Phenotype (%) [5]: 35% and 23% and 20% | Population Mitochondria Different-Phenotype (%) [5]: 17% and 9% and 18% | Population Mitotic Cells (%) [5]: 41% and 40% and 38% | Population Normal (%) [5]: 81% and 89% | Population Pyknosed Nuclei (%) [5]: 41% and 42% and 31% | Population Tubulin-Different-Phenotype (%) [5]: 53% and 66% and 52% | Total Cell Count [5]: 123 and 142 and 153 | Population Fragmented Nuclei (%) [6]: 12% and 7% | Population Healthy Nuclei (%) [6]: 78% and 80% and 86% | Population Membrane Permeable-Phenotype (%) [6]: 7% and 6% and 3% | Population Mitochondria Different-Phenotype (%) [6]: 20% and 10% and 8% | Population Mitotic Cells (%) [6]: 87% and 60% and 55% | Population Normal (%) [6]: 80% and 95% and 96% | Population Pyknosed Nuclei (%) [6]: 9% and 12% and 6% | Population Tubulin-Different-Phenotype (%) [6]: 13% and 26% and 14% | Total Cell Count [6]: 148 and 64 and 84 | Population Apoptotic (%) [7]: 84% and 87% | Population Fragmented Nuclei (%) [7]: 31% and 40% and 42% | Population Healthy Nuclei (%) [7]: 24% and 22% | Population Hoechst High Intensity Objects (%) [7]: 20% and 15% and 21% | Population Membrane Permeable-Phenotype (%) [7]: 23% and 21% and 17% | Population Mitochondria Different-Phenotype (%) [7]: 43% and 48% and 34% | Population Mitotic Cells (%) [7]: 15% and 12% | Population Normal (%) [7]: 79% and 84% and 78% | Population Pyknosed Nuclei (%) [7]: 43% and 36% and 35% | Population Tubulin-Different-Phenotype (%) [7]: 63% and 53% and 68% | Total Cell Count [7]: 154 and 214 and 166 | Population Apoptotic (%) [8]: 91% and 94% and 89% | Population Fragmented Nuclei (%) [8]: 25% and 32% and 19% | Population Hoechst High Intensity Objects (%) [8]: 9% | Population Mitotic Cells (%) [8]: 8% and 5% and 10% | Population Normal (%) [8]: 90% | Population Pyknosed Nuclei (%) [8]: 49% and 50% and 21% | Total Cell Count [8]: 98 and 89 and 110 | Population Apoptotic (%) [9]: 75% and 70% | Population Fragmented Nuclei (%) [9]: 38% and 39% and 30% | Population Healthy Nuclei (%) [9]: 46% and 41% | Population Hoechst High Intensity Objects (%) [9]: 25% and 18% | Population Membrane Permeable-Phenotype (%) [9]: 32% and 27% and 25% | Population Mitochondria Different-Phenotype (%) [9]: 8% and 9% and 10% | Population Mitotic Cells (%) [9]: 25% and 30% | Population Normal (%) [9]: 74% and 81% | Population Pyknosed Nuclei (%) [9]: 16% and 19% and 23% | Population Tubulin-Different-Phenotype (%) [9]: 43% and 48% and 50% | Total Cell Count [9]: 135 and 127 and 148 | Population Apoptotic (%) [10]: 100% and 60% | Population Fragmented Nuclei (%) [10]: 19% and 21% and 22% | Population Healthy Nuclei (%) [10]: 80% and 73% and 75% | Population Hoechst High Intensity Objects (%) [10]: 8% and 7% and 5% | Population Membrane Permeable-Phenotype (%) [10]: 20% and 15% and 13% | Population Mitochondria Different-Phenotype (%) [10]: 3% and 1% | Population Normal (%) [10]: 91% and 92% and 94% | Population Pyknosed Nuclei (%) [10]: 0% and 4% and 1% | Population Tubulin-Different-Phenotype (%) [10]: 39% and 17% and 40% | Total Cell Count [10]: 131 and 116 and 118 | Population Apoptotic (%) [11]: 85% and 83% and 92% | Population Fragmented Nuclei (%) [11]: 41% and 44% and 50% | Population Healthy Nuclei (%) [11]: 22% and 29% and 25% | Population Hoechst High Intensity Objects (%) [11]: 20% and 26% | Population Membrane Permeable-Phenotype (%) [11]: 32% and 23% | Population Mitochondria Different-Phenotype (%) [11]: 40% and 48% and 30% | Population Mitotic Cells (%) [11]: 15% and 16% and 7% | Population Normal (%) [11]: 79% and 73% | Population Pyknosed Nuclei (%) [11]: 35% and 25% | Population Tubulin-Different-Phenotype (%) [11]: 48% and 44% and 53% | Total Cell Count [11]: 141 and 195 | Population Apoptotic (%) [12]: 84% and 100% and 94% | Population Fragmented Nuclei (%) [12]: 51% and 53% | Population Healthy Nuclei (%) [12]: 35% and 24% and 30% | Population Hoechst High Intensity Objects (%) [12]: 16% and 29% | Population Membrane Permeable-Phenotype (%) [12]: 34% and 14% and 27% | Population Mitochondria Different-Phenotype (%) [12]: 78% and 85% and 72% | Population Mitotic Cells (%) [12]: 0% and 5% | Population Normal (%) [12]: 83% and 70% | Population Pyknosed Nuclei (%) [12]: 20% and 24% and 15% | Population Tubulin-Different-Phenotype (%) [12]: 34% and 32% and 54% | Total Cell Count [12]: 89 and 137 and 153

— ChEMBL document CHEMBL4689842, “EUbOPEN Chemogenomics Library wave 1” (2021)
